# Measured values pooled from the literature.
# Compare with care: the assays were run in different laboratories.
# Mode: inhibitor
# rep main protease: Replicase polyprotein 1ab, main protease (rep, Severe acute respiratory syndrome coronavirus 2, UniProt P0DTD1)
# rep papain-like protease: Replicase polyprotein 1ab, papain-like protease (rep, Severe acute respiratory syndrome coronavirus 2, UniProt P0DTD1)
Compound,target,test,system,setting,inhibition [%]
CCc1ccc(C2C(c3ccccc3)=C(O)C(=O)N2c2ccc(Cl)cc2)cc1 (centres unmarked),rep main protease,enzyme activity,,20 µM,16.8
O=C(O)/C=C/c1ccc(O)c(O)c1,rep main protease,"enzyme activity, FRET",,"10 µM, 10 min",< 25
Cc1ccc2nc(Cl)c(/C=N/c3cccc([N+](=O)[O-])c3)cc2c1,rep papain-like protease,enzyme activity,,10 µM,5.3
Cc1ccc(NC(=O)Nc2cccnc2)cc1Cl,rep main protease,enzyme activity,,20 µM,-7.73
COc1c(O)cc(O)c2c(=O)cc(-c3ccccc3)oc12,rep main protease,enzyme activity,,100 µM,3.6
CCc1ccc(NC(=O)c2cc3c(=O)n4ccccc4nc3n2C)cc1,rep main protease,enzyme activity,,1 µM,11
C/N=c1\nc(-c2ccccc2)n(-c2ccccc2)s1,rep main protease,enzyme activity,,1 µM,96.3
CC(C)C[C@H](NC(=O)OCc1ccccc1)C(=O)N(C)N(C#N)CCC(N)=O,rep main protease,"enzyme activity, fluorescence",,"50 µM, pH 7.2",100
Cc1cc(NC(=O)c2cc3c(=O)n4cccc(C)c4nc3n2C)ccc1Br,rep main protease,enzyme activity,,1 µM,14
O=c1cc(-c2ccc(O)cc2)oc2cc(O)c(O)c(O)c12,rep main protease,enzyme activity,,10 µM,90.7
Cn1c(C(=O)Nc2ccc(Cl)cc2)cc2c(=O)n3ccccc3nc21,rep main protease,enzyme activity,,1 mM,72
O=C1c2cccc(O)c2C(=O)c2c(O)cc(CO)cc21,rep main protease,enzyme activity,,10 µM,10.1
CCOC(=O)C(Cc1c[nH]c2ccccc12)NC(=O)CCC(=O)Nc1ccc(S(N)(=O)=O)cc1 (centres unmarked),rep main protease,enzyme activity,,100 µg/mL,0
COc1cc(C)cc2c1C(=O)C=CC2=O,rep main protease,enzyme activity,,0.1 µM,-4.4
COc1c(-c2ccc(O)c(CC=C(C)C)c2)oc2cc(O)cc(O)c2c1=O,rep main protease,enzyme activity,,8 µM,16.9
COc1cc(O)cc(/C=C/c2ccc(O)cc2)c1,rep main protease,enzyme activity,,20 µM,38.1
O=C(Oc1cncc(Cl)c1)c1cc2c(Cl)cc(Cl)cc2[nH]1,rep main protease,"enzyme activity, fluorescence",,"10 µM, pH 7.2",100
Cc1ccc(NC(=O)c2cc3c(=O)n4cccc(C)c4nc3n2C)cc1Cl,rep main protease,enzyme activity,,100 µM,37
O=C(/C=C/c1ccc(O)c(O)c1)OC1CC(OC(=O)/C=C/c2ccc(O)c(O)c2)(C(=O)O)CC(O)C1O (centres unmarked),rep main protease,enzyme activity,,100 µM,87.3
Cc1c(-c2cnccn2)ssc1=S,rep main protease,enzyme activity,,20 µM,97.6
O=[N+]([O-])c1cccc(-c2nc(O)c3ccccc3n2)c1,rep main protease,enzyme activity,,20 µM,22.3
O=c1c(O)c(-c2ccc(O)c(O)c2)oc2cc(O)cc(O)c12,rep main protease,"enzyme activity, FRET",,"10 µM, 10 min",> 50
Cc1cccc2cc(/C=N\c3ccc(-c4nc5ccccc5[nH]4)cc3)c(Cl)nc12,rep papain-like protease,enzyme activity,,100 µM,44.9
Cc1nc(C(=O)N2CC[C@@H]([C@@H]3CCCN3C(=O)c3cc(O)c4ccoc4c3)C2)cc(=O)[nH]1,rep main protease,enzyme activity,,5 µM,12.2
O=c1cc(-c2ccccc2)oc2cc(O)c(O)c(O)c12,rep main protease,enzyme activity,,100 µM,99.4
CCC(=O)Oc1cccc2c1C(=O)C=CC2=O,rep main protease,enzyme activity,,10 µM,102
Cc1ccc2nc(Cl)c(C=Nc3cc(Br)ccn3)cc2c1,rep papain-like protease,enzyme activity,,10 µM,4.6
Cc1cccn2c(=O)c3cc(C(=O)Nc4ccc(N(C)C)cc4)n(C)c3nc12,rep main protease,enzyme activity,,10 µM,8.7
c1cc(CN2CCCNCCNCCCNCC2)ccc1CN1CCCNCCNCCCNCC1,rep main protease,enzyme activity in cells,HEK-293T,20 µM,-0.49
C[C@@H]1O[C@@H](OC[C@H]2O[C@@H](OCCc3ccc(O)c(O)c3)[C@H](OC(=O)/C=C/c3ccc(O)c(O)c3)[C@@H](O)[C@@H]2O)[C@H](O)[C@H](O)[C@H]1O,rep main protease,enzyme activity,,10 µM,61.7
O=c1c(O)c(-c2ccc(O)cc2)oc2cc(O)cc(O)c12,rep main protease,enzyme activity,,20 µM,12
O=C(O)c1cc(O)c2c(c1)[C@H]([C@H]1c3cc(C(=O)O)cc(O)c3C(=O)c3c(O[C@@H]4O[C@H](CO)[C@@H](O)[C@H](O)[C@H]4O)cccc31)c1cccc(O[C@@H]3O[C@H](CO)[C@@H](O)[C@H](O)[C@H]3O)c1C2=O,rep main protease,enzyme activity,,20 µM,100
COc1cc(C[C@@H](C)[C@@H](C)Cc2cc(O)c(OC)c(OC)c2)cc(O)c1OC,rep main protease,"enzyme activity, FRET",,8 µM,58
CC(C(=O)NC[C@H](NC(=O)c1[nH]nc2nc[nH]c(=O)c12)c1ccc2ccccc2c1)=C1CCC1,rep main protease,enzyme activity,,5 µM,15.1
N=C(N)c1ccc2cc(OC(=O)c3ccc(N=C(N)N)cc3)ccc2c1,rep main protease,enzyme activity,,10 µM,13
COCOc1cc(C)cc2c1C(=O)C=CC2=O,rep main protease,enzyme activity,,10 µM,79.6
O=C(Oc1cc([N+](=O)[O-])ccc1F)c1cccc2[nH]ccc12,rep main protease,"enzyme activity, fluorescence",,"10 µM, pH 7.2",2
COc1ccc(OC)c2c1C(=O)C=CC2=O,rep main protease,enzyme activity,,10 µM,78.5
Cn1cc2c(n1)c(=O)n(Cc1ccc(F)cc1)c1nn(CCOc3ccc(F)cc3)c(=O)n21,rep main protease,enzyme activity,,20 µM,13
COc1cc(-c2oc3cc(O)cc(O)c3c(=O)c2O)ccc1O,rep main protease,"enzyme activity, FRET",,"10 µM, 10 min",25 to 50
O=C1C=CC(=O)c2c(O)cccc21,rep main protease,enzyme activity,,10 µM,102
